Test results as given in ChEMBL document CHEMBL4251576, “Synthesis and biological evaluation of curcumin inspired imidazo[1,2-a]pyridine analogues as tubulin polymerization inhibitors” (Eur J Med Chem, 2018).
Active and inactive are the calls of the source. No cut-off for these calls is given here.

What was measured:
PC-3 [1] = experiment: Induction of mitochondrial membrane depolarization in human PC3 cells at 2 uM after 24 hrs by JC1 staining-based flow cytometric method (reference value: 11.9%); assay type: functional
NCI-H460 = experiment: Potency index, ratio of curcumin IC50 to test compound IC50 for human NCI-H460 cells; assay type: functional
PC-3 [2] = experiment: Induction of apoptosis in human PC3 cells assessed as destructive fragmentation of nuclei at 2 uM after 48 hrs by acridine orange/ethidium bromide staining-based fluorescence inverted microscopic method; assay type: functional, cell-based
Method in brief: (§1)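 PC-3 cells (25000/well) grown 24 h, then exposed 48 h to 0.5, 1 or 2 µM with DMSO control. After PBS wash, stained with acridine orange and ethidium bromide (10 µg/mL each) and imaged at once by fluorescence inverted microscopy (ex 488 nm, em 530 nm, 200x).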

PC-3 [3] = experiment: Induction of apoptosis in human PC3 cells assessed as apoptotic body formation at 1 uM after 48 hrs by acridine orange/ethidium bromide staining-based fluorescence inverted microscopic method; assay type: functional, cell-based; method in brief: as §1
PC-3 [4] = experiment: Induction of apoptosis in human PC3 cells assessed as necrotic cells at 4 uM after 24 hrs by FITC-annexin V/propidium iodide staining-based flow cytometric method (reference value: 0.32%); assay type: functional
PC-3 [5] = experiment: Induction of apoptosis in human PC3 cells assessed as necrotic cells at 2 uM after 24 hrs by FITC-annexin V/propidium iodide staining-based flow cytometric method (reference value: 0.32%); assay type: functional
PC-3 [6] = experiment: Induction of apoptosis in human PC3 cells assessed as blebbing of cell membrane at 0.5 uM after 48 hrs by acridine orange/ethidium bromide staining-based fluorescence inverted microscopic method; assay type: functional; method in brief: as §1
PC-3 [7] = experiment: Induction of mitochondrial membrane depolarization in human PC3 cells after 24 hrs by JC1 staining-based flow cytometric method; assay type: functional, cell-based
RWPE-1 = experiment: Cytotoxicity against human RWPE1 cells assessed as inhibition of cell viability after 48 hrs by MTT assay; assay type: cell-based; details: RWPE-1, 48 h
Method in brief: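 Cells were seeded at 2.5‒5 x 10^3 per well in DMEM or RPMI with 10% FBS and grown 24 h at 37 °C under CO2. Compounds diluted in medium were added alongside vehicle control for 48 h. MTT (0.5 mg/mL) was added for 4 h, formazan dissolved in DMSO and absorbance read at 570 nm. IC50 is the concentration giving 50% loss of viability; mean ± SD of three experiments, each in triplicate.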

PC-3 [8] = experiment: Induction of apoptosis in human PC3 cells after 24 hrs by FITC-annexin V/propidium iodide staining-based flow cytometric method; assay type: functional, cell-based
PC-3 [9] = experiment: Cell cycle arrest in human PC3 cells assessed as accumulation at G0/G1 phase after 24 hrs by propidium iodide staining-based flow cytometric method; assay type: functional

## COc1cc(OC)c(/C=C/C(=O)/C=C/c2nc3ccccn3c2-c2ccc(F)c(F)c2)c(OC)c1
PC-3 [1]
  Activity: 23.67%
NCI-H460
  Ratio IC50: 6.5
PC-3 [2]
  Activity: Active
PC-3 [3]
  Activity: Active
PC-3 [4]
  Activity: 3.12%
PC-3 [5]
  Activity: 1.32%
PC-3 [6]
  Activity: Active
PC-3 [7]
  Activity: Dose-dependent effect
RWPE-1
  IC50: 4.23 µM
PC-3 [8]
  Activity: Dose-dependent effect
PC-3 [9]
  Activity: Dose-dependent effect
